Bioassay records deposited in PubChem BioAssay by several laboratories.
The list is not random: actives were taken first. Their share in the collection is about 11%.
S1P1 ag pot = agonists and agonism potentiators of human S1P1 receptor | S1P1 CRE-bla cells, forskolin, beta-lactamase FRET, potentiator mode; S1P1 agonist co-added at EC20, 2 nM; 100% = saturating reference agonist, 0% = basal | activation, % at 9.5 µM | hit rate 0.57% among 56,000 | AID 449;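 active means activation above a cutoff set at the mean activation of all tested compounds plus 3 SD, cut at about 54% in these data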;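 further: forskolin at 4 µM as EC80 and the EC20 agonist is SEW2871; 100% = SEW2871 at its EC100 plus forskolin at EC80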
M1 antag = antagonists of rat M1 muscarinic receptor. CHO-M1 cells, Fluo-4 calcium, ACh EC80 antagonist mode; stronger effect = lower value. B-score at 10 µM. hit rate 3.4% among 64,000. AID 628;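 active means calcium fluorescence response, raw or row-and-column corrected B-score, differing from the plate sample mean either way at a set confidence level, mostly lower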
S1P3 agonist = activates the human S1P3 receptor | Q99500 | S1P3 NFAT-BLA reporter cells, agonism, FRET ratio; relative to 1 µM S1P, basal subtracted | activation, % at 4.5 µM | hit rate 0.1% among 60,000 | AID 373;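 active means activation above the screen-wide mean plus 3 SD, cut at about 4.5% in these data, passing the limit was not always enough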
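Material: Human S1P3 NFAT-BLA reporter CHO cells | Incubation: Overnight plating, 4 h compound 37 °C, 2 h substrate RT | Signal: FRET β-lactamase substrate fluorescence, excitation 405 nm, 460/535 nm emission ratio, background-subtracted | Compound: 4.5 µM final, single dose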
D1 allo mod = D1 dopamine receptor (human) allosteric modulation; P21728; HEK293 D1, CRE-luciferase, dopamine EC30 potentiation; actives deviate in either direction; B-score at 10 µM; hit rate 5.9% among 58,000; AID 641;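 active means luminescence count or its row- and column-corrected plate score outside the 99.7% band of the plate's sample wells, on either side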
Target sequence (P21728 whole entry, looked up): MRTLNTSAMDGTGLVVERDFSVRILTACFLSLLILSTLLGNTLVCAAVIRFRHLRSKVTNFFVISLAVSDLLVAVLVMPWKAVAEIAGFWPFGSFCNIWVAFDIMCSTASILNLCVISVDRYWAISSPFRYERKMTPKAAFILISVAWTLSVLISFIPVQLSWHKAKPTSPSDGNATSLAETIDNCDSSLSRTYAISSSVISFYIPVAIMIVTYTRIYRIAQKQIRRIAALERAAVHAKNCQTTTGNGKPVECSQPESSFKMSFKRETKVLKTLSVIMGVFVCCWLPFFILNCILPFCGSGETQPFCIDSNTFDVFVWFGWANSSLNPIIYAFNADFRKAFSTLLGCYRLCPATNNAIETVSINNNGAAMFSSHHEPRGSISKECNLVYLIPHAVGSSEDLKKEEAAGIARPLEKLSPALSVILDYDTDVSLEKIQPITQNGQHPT
M1 ag = activates the M1 muscarinic receptor; CHO-M1 cells, Fluo-4 calcium fluorescence, agonist mode; stronger effect = higher value; B-score at 10 µM; hit rate 3% among 64,000;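 active means fluorescence rise, raw or as B-score row- and column-corrected plate score, outside the 99.7% band of its plate's samples, either direction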
M1 antag confirm = confirmation of rat M1 muscarinic receptor antagonists | shares compounds with M1 antag | CHO-M1 cells, Fluo-4 calcium, ACh EC80 antagonism; stronger effect = lower value | calcium response (max-min fluorescence) at 10 µM | hit rate 43% among 1,700 | AID 677;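 active means calcium response below the same-plate mean of wells given acetylcholine alone at its 80%-effect dose, minus 3 SD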;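 further: raw fluorescence intensity difference in arbitrary instrument units and not normalized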
mGluR4 antag = acts on human mGluR4 in M1 antagonist selectivity test. shares compounds with M1 antag. CHO-mGluR4 calcium flux, Fluo-4 fluorescence, glutamate EC80; stronger effect = lower value. fluorescence response (max-min) at 10 µM. hit rate 0.9% among 1,700;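 active means fluorescence response below the plate's average for near-maximal glutamate wells, less 3 SD of those wells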;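 further: raw unnormalized fluorescence span taken in the window right after glutamate addition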
Starred values were filed as active, the others as inactive; · = not tested or not shown.

SMILES | S1P1 ag pot | M1 antag | S1P3 agonist | D1 allo mod | M1 ag | M1 antag confirm | mGluR4 antag
COC(=O)CSc1nc(C)c(Oc2ccccc2)c(=O)[nH]1 | 6 | 0.12 | -1 | 0.17 | 0.88 | · | ·
CN(C)S(=O)(=O)NC(c1ccccc1)c1ccccc1 | -27 | -0.098 | 0 | 1.6 | 0.005 | · | ·
Cc1occc(=O)c1OC(=O)Nc1ccccc1 | -2 | -0.13 | -3 | · | -1.8 | · | ·
CC1CCN(c2nc3c(c(=O)[nH]c(=O)n3C)n2CCSc2nc3ccccc3o2)CC1 | 0 | 0.038 | 0 | -0.82 | -0.11 | · | ·
CCOc1ccccc1N1CCN(Cc2cccc(OC)c2OC)CC1 | -9 | -0.22 | -2 | -0.89 | -0.024 | · | ·
CN(C)c1nc(Oc2ccc(/C=N/O)cc2)nc(N(C)C)n1 | · | 0.83 | -1 | 0.98 | -2e-05 | · | ·
COC(=O)C1C(=O)c2c([nH]c(C(=O)OCCOC(C)C)c2C)CC1C (stereo not given) | · | -2.9* | · | -0.093 | 0.1 | 707 | 222
O=C1NCCCc2nc(Oc3ccccc3)sc21 | -15 | -3.3* | -1 | 0.11 | -0.51 | 623 | 228
COc1ccc(N2CCN(C(=O)CNC(=O)Cn3c(C)cc4ccccc4c3=O)CC2)cc1 | -2 | -2.4* | 0 | -0.3 | -0.86 | 642 | 245
Cc1cc2nc(NC3=NCN(CCCN4CCOCC4)CN3)nc(C)c2cc1C | -5 | -14* | -1 | -0.71 | 0.37 | 22* | 189
Cc1cccn2c(=O)c3cc(C(=O)NC(C)C)c(=N)n(Cc4ccncc4)c3nc12 | -4 | · | 0 | -0.37 | · | · | ·
Cc1ccc(-c2nnc(N3CCN(C(=O)CSc4ncn[nH]4)CC3)c3ccccc23)cc1 | 21 | -2.9* | -1 | -1.9 | 0.97 | 484 | 225
CCCCOc1ccc(C(=O)OC2CC(C)N(C)CC2C)cc1 (stereo not given) | 0 | -13* | -4 | · | -0.025 | 44* | 241
CCOCCCNC(=O)C1CCN(C(=O)N(C)C)CC1 | -4 | 1.6 | 0 | -0.85 | -0.45 | · | ·
CCC(c1nnnn1Cc1ccco1)N(CCN1CCOCC1)Cc1cc2cc(C)ccc2[nH]c1=O (stereo not given) | 8 | -0.75 | -1 | -0.9 | 0.22 | · | ·
COc1ccc(C(C(=O)OCCN(C)C)c2ccccc2)cc1 (stereo not given) | -1 | -5.8* | 0 | 0.0068 | 0.49 | 232* | 259
COc1ccccc1-c1c(C)oc2c(CN3CCN(C)CC3)c(O)ccc2c1=O | 4 | 0.019 | -3 | · | 0.18 | · | ·
CCCCNC(=O)NS(=O)(=O)c1ccc(C(=O)OC(C)C)o1 | -10 | 1.3 | 0 | 0.091 | 1 | · | ·
O=C(c1cnn2ccccc12)N(Cc1ccco1)C1CCCC1 | -8 | -4.6* | 0 | 0.36 | -0.077 | 396* | 243
COC(=O)c1ccc2[nH]c(C)cc(=O)c2c1 | · | -6.5* | · | 0.32 | -0.037 | 210* | 186
Cc1oc(-c2ccccc2F)nc1CN1CCC(C(=O)NCc2ccco2)CC1 | 13 | -3.7* | 0 | -0.3 | 0.47 | 566 | 219
Cn1c(=O)c2c(nc(SCCN3CCCCC3)n2Cc2ccc(Cl)cc2)n(C)c1=O | 16 | -7.8* | -4 | 0.75 | -0.88 | 87* | 248
COc1ccc(CNc2nc3c(c(=O)n(Cc4ccc(F)cc4)c(=O)n3C)n2C)cc1 | -18 | -0.15 | 0 | -1.2 | 0.26 | · | ·
CCN(CC)CCOC(=O)C1(c2ccccc2)CCOCC1 | -21 | -15* | 0 | 0.78 | -0.94 | 102* | 237
O=C(OCC(=O)N1CCN(C(=O)COC(=O)c2ccncc2)CC1)c1ccncc1 | 7 | -1.1 | 1 | -0.071 | -1.5 | · | ·
SMILES | S1P1 ag pot | M1 antag | S1P3 agonist | D1 allo mod | M1 ag | M1 antag confirm | mGluR4 antag
CN1CCN(CCC(=O)Nc2ccc(OCc3ccccc3)cc2)CC1 | 6 | -1.7* | -1 | -1.9 | -1.7 | 557 | 258
CCCCn1c(Cc2ccccc2)n[nH]c1=S | · | -12* | 0 | -0.27 | -0.46 | 53* | 263
CC1(C)NC(=O)N(CC(O)COc2cc3ccccc3cc2C(=O)N2CCCCC2)C1=O (stereo not given) | -14 | -3* | -4 | · | 0.49 | 638 | 243
O=S(=O)(NC1CCCCC1)c1ccc(Br)cc1 | · | -1.5 | -1 | -0.13 | 0.6 | · | ·
Cc1ccc(-c2nnc(SCC(=O)Nc3nc4c(s3)CCCC4)n2C)cc1 | 3 | -2.4* | 0 | · | 0.64 | 641 | 227
Cc1cc(C)nc(N2CCC(C(=O)Nc3nnc(C)s3)CC2)n1 | -4 | 0.37 | 0 | -0.0019 | 0.64 | · | ·
C=CCNc1nc(N2CCCC2)nc2ccccc12 | -15 | -3.4* | -1 | -4.5* | -0.83 | 581 | 265
CC(=O)c1sc2nc(=O)c(C)nn2c1C | -19 | 0.058 | 0 | 0.13 | -0.34 | · | ·
CC(C)(C)c1cnnn1-c1ccc(NC(=O)c2ccc(Br)o2)cc1 | · | -2.3* | · | · | -0.014 | 560* | 236
COCCNC(=O)CN1CCN(C(c2ccccc2)c2ccccc2)CC1 | 5 | -1.2* | 0 | 1.1 | -0.85 | 569 | 250
Cc1c(C(=O)OCC(C)(C)CN(C)C)oc2ccccc12 | -6 | -5* | 0 | -2.2 | -0.25 | 182* | 233
CCOC(=O)c1c(C)noc1CP(=O)(c1ccccc1)c1ccccc1 | -1 | · | -1 | · | · | · | ·
COc1ccc(OC)c(C2=Nn3c(nnc3-c3ccncc3)SC2)c1 | · | 0.063 | · | · | 0.18 | · | ·
COc1ccc(OC)c2sc(N3CCCCC3)nc12 | 18 | -4.2* | -1 | -1.2 | -0.33 | 386* | 252
CCOc1ccc(C2=Nn3c(nnc3-c3ccccn3)SC2)cc1 | 23 | -3.2* | -1 | · | 1.4 | 653 | 234
COC(=O)COn1c(SCC(=O)OC)nc2ccccc2c1=O | -9 | 0.11 | -2 | · | -0.031 | · | ·
N=c1c(C(=O)NCc2ccccc2)cc2c(=O)n3ccccc3nc2n1CCCN1CCOCC1 | -38 | -1.6 | 3 | -1.1 | 0.095 | · | ·
COc1ccc(S(=O)(=O)NC(CC(=O)NCCc2ccc(OC)c(OC)c2)c2ccco2)cc1 (stereo not given) | -6 | 0.11 | -1 | -0.49 | -0.062 | · | ·
C=C(C)COc1ccc2c(C)c(CC(=O)OC)c(=O)oc2c1C | · | -2* | -1 | 0.3 | -1.2 | 641 | 225
O=C(NCc1ccc2c(c1)OCO2)C1CC(=O)N(C2CCCC2)C1 (stereo not given) | -2 | -2.9* | -1 | -0.76 | -0.56 | 515 | 222
Cc1c(Cl)cccc1N1C(=O)C2ON(c3ccccc3)C(c3cccnc3)C2C1=O (stereo not given) | -16 | -2.1* | -4 | · | 0.32 | 652 | 250
O=C(c1ccc(F)cc1)C(CN1CCOCC1)c1ccccc1 (stereo not given) | 75 | -0.92 | -2 | -0.38 | -0.024 | · | ·
